Compound activity deposited in PubChem BioAssay by several laboratories.
PTEN del growth = suppresses growth of cells with PTEN deletion; HCT116 PTEN-null viability, CellTiter-Glo, 60 h; hits give low values; viability, % at 10 µM; 140,000 tested, 1.2% active;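 active = viability at or below a set limit, 4 SD under the median of all tested compounds, cut at about 3.7% in these data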;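 note: PTEN knockout HCT116 line with beta catenin targeted HCT116 as companion control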
TNAP act hi DEA = increases human TNAP activity under high phosphate acceptor concentration. P05186. purified TNAP, CDP-star luminescence, 1 M DEA, 30 min; hits give high values; 0 = EDTA background, 1 = DMSO-only activity. activation factor at 20 µM. 200,000 tested, under 10 active. AID 1136;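 active = activation factor at least 2 at 20 µM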
Target sequence (P05186 whole entry, looked up): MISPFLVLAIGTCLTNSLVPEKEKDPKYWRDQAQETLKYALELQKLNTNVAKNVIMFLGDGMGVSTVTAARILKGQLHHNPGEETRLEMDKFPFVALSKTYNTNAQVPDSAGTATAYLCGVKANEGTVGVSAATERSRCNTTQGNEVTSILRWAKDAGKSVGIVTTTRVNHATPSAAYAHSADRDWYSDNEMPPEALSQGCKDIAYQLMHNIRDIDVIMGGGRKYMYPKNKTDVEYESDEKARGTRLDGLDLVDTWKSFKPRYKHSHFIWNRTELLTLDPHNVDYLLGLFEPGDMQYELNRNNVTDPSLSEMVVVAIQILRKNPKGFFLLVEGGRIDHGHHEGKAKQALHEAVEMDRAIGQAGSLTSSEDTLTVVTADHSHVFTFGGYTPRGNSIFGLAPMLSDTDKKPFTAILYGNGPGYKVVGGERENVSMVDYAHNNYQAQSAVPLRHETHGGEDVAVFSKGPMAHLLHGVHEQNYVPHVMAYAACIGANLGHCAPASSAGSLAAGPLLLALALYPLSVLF
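Measured by: Luminescent substrate turnover signal | Test system: Human TNAP | Input: TNAP 1/800 final | Dosing: 20 µM single point | Schedule: 30 min, room temperature | Controls: EDTA wells as negative control, DMSO wells as positive control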
bCat KO growth = beta-catenin-lacking colon tumor cell growth suppression; HCT116 beta-catenin knockout viability, CellTiter-Glo, 60 h; hits give low values; viability, % at 10 µM; 140,000 tested, 1.5% active;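 active = viability at or under a set limit, the compound median less 4 SD, cut at about 6% in these data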;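 note: 0% = Hyamine 1622 control at 20 µM and 100% = untreated cell control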
TNAP inh hi DEA = TNAP (human) inhibition, high acceptor; purified TNAP, CDP-star luminescence, 1 M DEA; inhibition, % at 20 µM; 200,000 tested, 0.03% active;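 active = over 50% inhibition of tissue-nonspecific alkaline phosphatase at 20 µM in the single-dose screen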;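 note: plate controls were DMSO wells for no effect and EDTA-quenched wells as full inhibition for full effect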
TNAP inh noacc = inhibitors of human TNAP without phosphate acceptor | purified TNAP, CDP-star luminescence, 30 min | 200,000 tested, 0.26% active | inhibition, % at 20 µM | AID 1012;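 active = tissue-nonspecific alkaline phosphatase inhibition above about 50% at 20 µM in the single-dose screen, limit read from the data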;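 note: 0% = DMSO negative control and 100% = EDTA positive control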
Lmaj promast = reduces viability of Leishmania major promastigotes; resazurin fluorescence viability; inhibition, % at 10 µM; 200,000 tested, 9% active; in the data active = inhibition above about 50%;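 note: promastigotes grown with compound for 44 hours at 28 °C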
Starred values were filed as active, the others as inactive; . = no result shown. Rows were chosen to be rich in hits. Some 9.6% of all compounds tested hit in one or more screens of this group.

SMILES	PTEN del growth	TNAP act hi DEA	bCat KO growth	TNAP inh hi DEA	TNAP inh noacc	Lmaj promast
CCN1c2ccccc2NC2N=C(OC)C(c3ccccc3)C21 (centres undefined)	1.7*	1	1.9*	1	1	49
C[n+]1c2n(c3ccccc31)N=C(c1ccc(Cl)cc1)CS2	20	1	12	0	-46	86*
CC1CCCN(C(=S)SCC(=O)c2cc(Br)cc(Br)c2O)C1 (centres undefined)	.	0.9	.	7	-6	15
Cc1ccc(-c2ccc(/C=N/N=C3/NC(=O)C(CC(=O)O)S3)o2)c([N+](=O)[O-])c1 (centres undefined)	100	1	107	2	2	100*
COc1cc(S(=O)(=O)N2CCN(C(=O)c3ccccc3)CC2)c(OC)cc1Br	.	1	.	-3	-12	0
CCCCn1c(CCC)nc([N+](=O)[O-])c1Sc1ccc(Cl)cn1	14	1	16	1	-8	75*
O=C(COc1ccc(S(=O)(=O)N2CCCC2)cc1)Nc1ccc2c(c1)OCCO2	.	1.1	.	-5	-14	5
CCCCCc1ccc(OCCOCCn2c[n+](C)c3ccccc32)c(CCCCC)c1	.	1	.	1	-1	101*
COCCn1c(-c2ccccc2Cl)nc2c(c(=O)c3ccccc3n2C)c1=O	59	1	60	2	-17	23
Clc1ccc(C[n+]2cc(-c3ccccc3)n3c2CCC3)cc1Cl	67	1.1	63	-5	-20	99*
O=C(CCN1CCCCC1)c1ccc2c(c1)OCO2	97	1	91	-3	-7	27
COc1ccc(OC)c(S(=O)(=O)Nc2ccccc2C)c1	100	1.1	89	-7	-11	6
OCC1(Cc2cccc(Cl)c2)CCCN(Cc2cnn(-c3ccccc3)c2)C1 (centres undefined)	.	1.1	.	-5	-6	85*
CCC1=Nc2cc(C(=O)NCc3ccco3)ccc2Sc2ccc(Cl)cc21	10	1	8	1	-18	68*
O=c1c(Cl)c(N2CCN(S(=O)(=O)c3ccccc3)CC2)cnn1-c1ccccc1	90	1	82	-2	19	-2
O=C1c2ccccc2C(=O)N1c1nc2nccc(-c3ccccc3)n2n1	77	1	82	2	-4	-4
CCOC(=O)N1CCC(N2CCCC(C(=O)c3cc(F)ccc3OC)C2)CC1 (centres undefined)	.	1	.	-3	-3	82*
Cc1cc(C(=O)COc2ccc3ccc(=O)oc3c2)c(C)n1C	.	1	.	2	-2	-6
CC(O)CNC(=O)C1CCN(Cc2ccc(OCc3ccccc3)cc2)CC1 (centres undefined)	94	1.1	89	-6	-19	91*
COc1ccc2cc(C)c3nnc(SCC(=O)Nc4nc(-c5ccc(F)cc5)cs4)n3c2c1	2.0*	1	2.7*	-1	0	-2
CCCOc1ccc(OCCN2CCCC(C)C2)cc1 (centres undefined)	91	1	98	1	-4	96*
COC(=O)c1cc(OC)c(OC)cc1NC(=O)Nc1cccc(C(C)=O)c1	.	1.1	.	-5	-7	10
Cc1nn(Cc2ccccc2)c(Cl)c1/C=C/C(=O)OC(C)C(=O)N1CCCC1 (centres undefined)	.	1	.	-4	-10	18
CN(C)c1ccc(/C=C/C=N/Nc2nc(N3CCOCC3)nc(N3CCOCC3)n2)cc1	.	1	.	1	-11	1
Cn1c(=O)[nH]c(=O)c2c1nc(Sc1ccccc1)n2CCc1ccccc1	65	1	62	-4	-12	1
SMILES	PTEN del growth	TNAP act hi DEA	bCat KO growth	TNAP inh hi DEA	TNAP inh noacc	Lmaj promast
Cc1ccc(NC(=O)CCSCCC(=O)Nc2ccc(C)c(C)c2)cc1C	89	1	88	-1	-6	-3
COc1cc2c(cc1C1NC(=S)NC(C)=C1C(=O)N(C)C)CCCC2 (centres undefined)	106	1	95	-4	-3	32
COc1cc(/C=N/NC(=O)c2cccc(S(=O)(=O)N3CCOCC3)c2)cc(OC)c1O	.	1	.	-3	-2	-3
Fc1ccc(NC(=S)NC2CCN(Cc3ccccc3)CC2)cc1	.	1.1	.	-5	-9	89*
CC(CN1CCN(C)CC1)OC(=O)c1ccc(F)cc1 (centres undefined)	.	1.1	.	-6	-13	7
O=C(Cn1c(-c2ccccc2)c[n+]2ccsc12)c1ccc(Br)cc1	.	1	.	-4	5	24
Cc1cc(OCC(=O)N2CCCC2)ccc1Cl	94	1	95	-2	-13	-6
S=C(Nc1ccc(Cl)cc1)NC1CC2CCCC(C1)N2C1CC1 (centres undefined)	92	1.1	74	-5	-11	38
COc1cccc(C(=O)N2CCN(C3CCC(c4ccccc4)CC3)CC2)c1OC (centres undefined)	73	1.1	83	-8	-14	100*
CCCCNC(=O)CCn1c(=O)c2ccccc2n(Cc2ccc(F)cc2)c1=O	85	1	62	-1	-21	44
Cc1cc(C(=O)C(C)OC(=O)C2=NNC(=O)CC2)c(C)n1-c1ccc(OC(F)F)cc1 (centres undefined)	76	1.1	79	-6	-8	99*
COc1ccc(-c2cc(C(F)F)n3ncc(C(=O)N4CCCCC4)c3n2)cc1	55	1.1	56	-6	-13	100*
CC(=O)N1C(O)CC(C)N1c1ccccc1 (centres undefined)	95	1.1	102	-6	-4	-6
CCc1ccccc1OCCCCCNCCO	83	1	79	-5	-6	92*
CC(NC(=O)/C=C/c1cnc2ccccc2n1)C12CC3CC(CC(C3)C1)C2 (centres undefined)	50	1	55	4	4	26
CCOc1ccccc1OCCOc1ccc(F)cc1	87	1.1	98	-9	-7	-2
CCN(CC)c1ccc(C=C(c2nnnn2-c2ccc(C)cc2)c2nnnn2-c2ccc(C)cc2)cc1	86	0.9	82	11	3	42
COC(CNC(=O)c1ccc(N2CCc3ccccc32)c([N+](=O)[O-])c1)OC	70	0.8	59	17	1	96*
CCCOC(=O)/C(=C\c1ccc([N+](=O)[O-])o1)NC(=O)c1ccccc1	38	1	29	3	-3	96*
CCOC(=O)N1CCC(NC(=O)c2ccc(N3CCC4(CC3)OCCO4)c([N+](=O)[O-])c2)CC1	.	0.9	.	6	2	-3
O=C(/C=C/c1ccc[nH]1)c1ccccc1	.	0.9	.	8	5	-2
N#CC1=C(N)Oc2n[nH]c(-c3ccccc3)c2C1c1ccncc1 (centres undefined)	95	1	96	-3	53*	0
COc1cc(/C=C/c2ccc(O)cc2)cc(OC)c1	.	1	.	-1	-4	.
CC1(C)CC2CC(C)(CN2S(=O)(=O)c2ccc(C(=O)Nc3cccc(S(=O)(=O)N4CCOCC4)c3)cc2)C1 (centres undefined)	15	1.1	9	-8	-6	99*
COc1cccc(/C=N/NC(=O)CN2CC(c3ccccc3)CC2=O)c1O (centres undefined)	38	1	23	5	-130	0
Cc1ccc2nc(-c3ccccn3)c(NC3CCCC3)n2c1	.	1	.	-5	-29	100*
